Positions of bridges follow the written chain, without caps; N, C: chain ends. Non-standard residues stand in square brackets, D forms with d. Residues, ends and D or L forms follow the SMILES beside them. Mpa = O=C(O)CCS
What was measured:
[1] = species: Oryctolagus cuniculus; experiment: Compound was tested for the inhibition of the stimulated contractions of the superfused rabbit thoracic aortic rings.; format: functional, Aorta
Summary of the method: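 Rabbit thoracic aorta rings (4 mm) were held isometrically at 10-g resting tension, superfused and precontracted with phenylephrine. Test peptide was added to the superfusate above the tissue in successively higher doses after each recovery. Doses were based on peptide content. EC50 came from the dose-response curve, mean of three determinations ± SEM.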

[2] = species: Rattus norvegicus; experiment: Compound was tested for the Na+ excretion for treated over control animals, the electrolytes tested are; format: functional
Summary of the method: (§1)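 Male Sprague-Dawley rats (300-325 g) under halothane/lidocaine had femoral artery, femoral vein and bladder cannulated. After at least 1 h of recovery in restraint, they received Ringer's (1.2 mL/h), with 10-min urine collections over a 30-min control period. Infusion of 0.5 μg/kg per min for 30 min and a 30-min Ringer's recovery followed. Na+, K+ and Cl- were measured with an electrolyte analyzer, reported as treated minus control μmol/sample. Volume ratio is treated/control over three consecutive 10-min samples, six animals.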

[3] = target: T1, Atrial natriuretic peptide receptor 2 (Bos taurus, UniProt P46197); experiment: Binding affinity was determined based on the displacement of [125]r-ANF (99-126) from binding sites on bovine adrenal zona glomerulosa cell membranes (Atrionatriuretic peptide receptor B)
T1 sequence (P46197 whole entry): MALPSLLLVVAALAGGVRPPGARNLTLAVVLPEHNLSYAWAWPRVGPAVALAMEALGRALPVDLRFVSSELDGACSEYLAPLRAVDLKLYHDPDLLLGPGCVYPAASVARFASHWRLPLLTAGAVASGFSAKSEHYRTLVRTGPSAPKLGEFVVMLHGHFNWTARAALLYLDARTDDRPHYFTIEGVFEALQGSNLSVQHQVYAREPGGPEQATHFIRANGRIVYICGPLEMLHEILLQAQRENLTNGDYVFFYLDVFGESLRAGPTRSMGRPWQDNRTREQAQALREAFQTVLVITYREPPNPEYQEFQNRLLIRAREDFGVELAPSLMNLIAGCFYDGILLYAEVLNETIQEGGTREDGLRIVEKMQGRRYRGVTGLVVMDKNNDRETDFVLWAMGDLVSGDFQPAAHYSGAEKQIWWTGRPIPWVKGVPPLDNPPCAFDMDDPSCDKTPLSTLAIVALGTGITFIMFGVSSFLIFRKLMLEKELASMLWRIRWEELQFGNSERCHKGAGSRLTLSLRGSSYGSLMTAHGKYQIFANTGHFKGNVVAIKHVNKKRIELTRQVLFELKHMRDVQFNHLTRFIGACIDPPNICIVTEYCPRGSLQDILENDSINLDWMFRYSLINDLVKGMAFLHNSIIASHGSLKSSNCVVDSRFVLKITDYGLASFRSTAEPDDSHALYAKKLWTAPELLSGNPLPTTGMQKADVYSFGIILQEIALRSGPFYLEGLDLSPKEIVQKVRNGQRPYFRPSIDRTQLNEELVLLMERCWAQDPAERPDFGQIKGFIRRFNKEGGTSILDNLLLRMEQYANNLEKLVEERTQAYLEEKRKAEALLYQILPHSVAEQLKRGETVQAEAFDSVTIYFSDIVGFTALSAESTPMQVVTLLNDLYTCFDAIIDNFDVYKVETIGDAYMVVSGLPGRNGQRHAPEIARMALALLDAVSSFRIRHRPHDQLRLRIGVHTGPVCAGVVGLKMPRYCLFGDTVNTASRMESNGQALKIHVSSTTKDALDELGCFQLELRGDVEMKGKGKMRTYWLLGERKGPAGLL

[4] = species: Rattus norvegicus; experiment: Compound was tested for the Cl- excretion for treated over control animals, the electrolytes tested are; format: functional; summary of the method: as §1
[5] = target: T2, Atrial natriuretic peptide receptor 3 (Mus musculus, UniProt P70180); experiment: Binding affinity was determined based on the displacement of [125]r-ANF (99-126) from binding sites on mouse fibroblasts (NIH 3T3) cells (Atrionatriuretic peptide receptor C).
T2 sequence (P70180 whole entry): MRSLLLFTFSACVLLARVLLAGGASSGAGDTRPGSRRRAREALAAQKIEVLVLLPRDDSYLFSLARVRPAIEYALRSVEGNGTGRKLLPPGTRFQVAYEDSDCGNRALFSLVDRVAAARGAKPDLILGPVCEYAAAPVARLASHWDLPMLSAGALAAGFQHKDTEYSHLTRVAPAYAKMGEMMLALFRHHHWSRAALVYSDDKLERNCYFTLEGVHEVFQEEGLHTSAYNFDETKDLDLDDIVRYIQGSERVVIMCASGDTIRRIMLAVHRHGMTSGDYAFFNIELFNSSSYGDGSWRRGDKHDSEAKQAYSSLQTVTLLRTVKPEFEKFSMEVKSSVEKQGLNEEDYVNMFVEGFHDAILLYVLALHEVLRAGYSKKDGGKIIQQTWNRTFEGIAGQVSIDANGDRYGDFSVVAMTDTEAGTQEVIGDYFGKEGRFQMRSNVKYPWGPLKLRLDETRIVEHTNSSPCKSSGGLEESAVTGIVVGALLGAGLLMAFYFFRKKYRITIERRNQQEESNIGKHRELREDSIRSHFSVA

[6] = tested on: Rattus norvegicus; experiment: Compound was tested for diuretic activity and the ratio of urine volume for treated over control animals was reported after infused at a dose of 0.5 ug/kg.; format: functional; summary of the method: as §1
[7] = species: Rattus norvegicus; experiment: Compound was tested for antihypertensive activity in DOCA nephrectomized rats.; format: functional
Summary of the method: (§2)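 Rats were anesthetized with halothane after skin infiltration with 2% lidocaine, and the femoral artery and vein were cannulated. After recovery, arterial pressure was recorded. A saline control period was followed by i.v. infusion in 30-min steps at 0.1, 0.2, 0.5 and 1.0 μg/kg per min (70 μL/kg per min). Hydralazine (100 μg/kg per min) was given for standardization. ED50 is in nmol/kg per min, from six animals.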

[8] = species: Rattus norvegicus; experiment: Compound was tested for the K+ excretion for treated over control animals, the electrolytes tested are; format: functional; summary of the method: as §1
[9] = species: Rattus norvegicus; experiment: Compound was tested for antihypertensive activity in 5/6 nephrectomized rats.; format: functional; summary of the method: as §2

CC[C@H](C)[C@@H]1NC(=O)[C@H](CCCN=C(N)N)NC(=O)[C@H](CC(=O)O)NC(=O)[C@H]([C@@H](C)CC)NC(=O)[C@H](CCCN=C(N)N)NC(=O)CNC(=O)CNC(=O)[C@H](Cc2ccccc2)NC(=O)CCSSC[C@@H](C(=O)N[C@@H](CC(N)=O)C(=O)N[C@@H](CO)C(=O)N[C@@H](Cc2ccccc2)C(=O)N[C@@H](CCCN=C(N)N)C(=O)N[C@@H](Cc2ccc(O)cc2)C(=O)O)NC(=O)CNC(=O)[C@H](CC(C)C)NC(=O)CNC(=O)[C@H](CO)NC(=O)[C@H](CCC(N)=O)NC(=O)[C@H](C)NC(=O)CNC1=O ([Mpa]FGGRIDRIGAQSGLGCNSFRY-OH; disulfide 1-17)
EC50 [1]: 1.1e-10 M 50ul-1
Electrolyte excretion [2]: 30.4 uM sample-1
IC50 [3]: 1.03 nM
Electrolyte excretion [4]: 52.9 uM sample-1
IC50 [5]: 0.22 nM
Ratio [6]: 1.7
ED50 [7]: 1.1 nM/min/kg
Electrolyte excretion [8]: 22.6 uM sample-1
ED50 [9]: 1.5 nM/min/kg

Source: ChEMBL document CHEMBL1124824, “Synthesis and biological activity of atrial natriuretic factor analogues: effect of modifications to the disulfide bridge” (J Med Chem, 1990)
